{"source": "ChEMBL document CHEMBL4002631", "about": "“Synthesis, antimycobacterial and cytotoxic activity of α,β-unsaturated amides and 2,4-disubstituted oxazoline derivatives” (Bioorg Med Chem Lett, 2017)"}
{"test_system": "Liver", "test": "Toxicity in Sprague-Dawley rat liver assessed as histological damage at 5 to 30 ug/ml after 24 hrs by hematoxylin and eosin staining-based bright field microscopic method", "format": "tissue-based", "conditions": "not given", "procedure,_shortened": "(§1)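 Ex-vivo 3D assay using precision-cut rat liver slices. Slices were cultured for 24 h at 5, 15 and 30 µg/mL, with compound dissolved in DMSO. Controls were medium alone and 0.5% DMSO (negative), with isoniazid as the reference. Read-out was histopathology of H&E-stained sections under bright-field light microscopy (40x), scoring hepatic cords, portal triads, central veins, inflammatory infiltrate and necrosis.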"}
{"smiles": "COc1ccc(/C=C/C2=N[C@@H](Cc3ccccc3)CO2)cc1", "Activity": "Non-Toxic"}
{"test_system": "Mycobacterium tuberculosis", "test": "Antimycobacterial activity against isoniazid/rifampicin/ethambutol-sensitive Mycobacterium tuberculosis H37Rv after 4 days by Alamar blue assay", "format": "functional", "conditions": "96 h", "procedure,_shortened": "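Microplate Alamar blue assay against M. tuberculosis H37Rv (sensitive to isoniazid, rifampicin and ethambutol) and a clinical isolate resistant to all three drugs. Compounds were tested at 256, 128, 64, 32, 16, 8, 4, 2 and 1 µg/mL. Isoniazid, rifampicin, ethambutol and ofloxacin controls were run under the same conditions. MIC is given in µg/mL and converted to µM.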", "units": {"MIC": "µM"}}
{"smiles": "C(=C\\c1ccccc1)/C1=N[C@@H](Cc2ccccc2)CO1", "MIC": 60.8}
{"smiles": "C(=C\\c1cccs1)/C1=N[C@@H](Cc2ccccc2)CO1", "MIC": 29.7}
{"smiles": "O=C(/C=C/c1ccc(OCc2ccccc2)cc1)N[C@H](CO)Cc1ccccc1", "MIC": 41.2}
{"smiles": "COc1ccc(/C=C/C2=N[C@@H](Cc3ccccc3)CO2)cc1", "MIC": 13.6}
{"smiles": "COc1ccc(/C=C/C(=O)N[C@H](CO)Cc2ccccc2)cc1", "MIC": 25.6}
{"smiles": "O=C(/C=C/c1cccs1)N[C@H](CO)Cc1ccccc1", "MIC": 55.6}
{"smiles": "O=C(/C=C/c1ccccc1)N[C@H](CO)Cc1ccccc1", "MIC": 56.8}
{"smiles": "Fc1ccc(/C=C/C2=N[C@@H](Cc3ccccc3)CO2)cc1", "MIC": 14.2}
{"smiles": "Clc1ccc(/C=C/C2=N[C@@H](Cc3ccccc3)CO2)cc1", "MIC": 26.9}
{"smiles": "C(=C\\c1ccc(OCc2ccccc2)cc1)/C1=N[C@@H](Cc2ccccc2)CO1", "MIC": 10.8}
{"smiles": "O=C(/C=C/c1ccc(Cl)cc1)N[C@H](CO)Cc1ccccc1", "MIC": 25.3}
{"smiles": "O=C(/C=C/c1ccc(F)cc1)N[C@H](CO)Cc1ccccc1", "MIC": 26.7}
{"smiles": "CC[C@@H](CO)NCCN[C@@H](CC)CO", "note": "[ETHAMBUTOL]", "MIC": 39.1}
{"smiles": "NNC(=O)c1ccncc1", "note": "[ISONIAZID]", "MIC": "< 7.2"}
{"smiles": "CC1COc2c(N3CCN(C)CC3)c(F)cc3c(=O)c(C(=O)O)cn1c23", "note": "(centres undefined) [OFLOXACIN]", "MIC": "< 2.7"}
{"smiles": "CO[C@H]1/C=C/O[C@@]2(C)Oc3c(C)c(O)c4c(O)c(c(/C=N/N5CCN(C)CC5)c(O)c4c3C2=O)NC(=O)/C(C)=C\\C=C\\[C@H](C)[C@H](O)[C@@H](C)[C@@H](O)[C@@H](C)[C@H](OC(C)=O)[C@@H]1C", "note": "[RIFAMPIN]", "MIC": 4.8}
{"test_system": "Liver", "test": "Toxicity in Sprague-Dawley rat liver assessed as presence of periportal inflammatory infiltrate at 5 to 30 ug/ml after 24 hrs by hematoxylin and eosin staining-based bright field microscopic method", "format": "tissue-based", "conditions": "not given", "procedure,_shortened": "as §1"}
{"smiles": "NNC(=O)c1ccncc1", "note": "[ISONIAZID]", "Activity": "Toxic"}
{"test_system": "Liver", "test": "Toxicity in Sprague-Dawley rat liver assessed as centrilobular necrosis at 5 to 30 ug/ml after 24 hrs by hematoxylin and eosin staining-based bright field microscopic method", "format": "tissue-based", "conditions": "not given", "procedure,_shortened": "as §1"}
{"smiles": "NNC(=O)c1ccncc1", "note": "[ISONIAZID]", "Activity": "Toxic"}
